Active and inactive are the calls of the source. No cut-off for these calls is given here.
What was measured:
Caco-2 = test: Cytotoxicity against human Caco2 cells assessed as cell viability after 72 hrs by MTT assay; type: functional, cell-based; details: Caco-2, 72 h
In short: (§1)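 Cells were grown at 37 °C in humidified 5% CO2/95% air. DU145 and A549 were kept in DMEM with 10% FCS, glutamine and nonessential amino acids. LNCaP, KB and M14 were kept in RPMI with 10% FCS, and Caco2 in MEM with 10% FCS. For the MTT assay, 1 × 10^4 cells were seeded per well and preincubated 24 h, then treated 72 h (DMSO ≤0.1%). MTT (0.5% in PBS) was added 4 h before the end, formazan was dissolved in DMSO, and OD was read at 550 nm. Triplicates were run.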

DU-145 [1] = test: Cytotoxicity against human DU145 cells assessed as cell viability after 72 hrs by MTT assay; type: functional, cell-based; details: DU-145, 72 h; in short: as §1
KB = test: Cytotoxicity against human KB cells assessed as cell viability after 72 hrs by MTT assay; type: functional, cell-based; in short: as §1
M14 = test: Cytotoxicity against human M14 cells assessed as cell viability after 72 hrs by MTT assay; type: functional, cell-based; details: M14, 72 h; in short: as §1
[2] = Cytotoxicity against human fibroblasts assessed as cell viability after 72 hrs by MTT assay relative to control; type: cell-based, Fibroblast; parameters: concentration or dose not given beside the values; details: read-out: Activity
LNCaP = test: Cytotoxicity against human LNCAP cells assessed as cell viability after 72 hrs by MTT assay; type: functional, cell-based; in short: as §1
A549 = test: Cytotoxicity against human A549 cells assessed as cell viability after 72 hrs by MTT assay; type: functional, cell-based; details: A549, 72 h; in short: as §1
[3] = molecular target: T1, AKT/p21CIP1 (Homo sapiens) (UniProt P38936+P31749); test: Inhibition of AKT/p21CIP1 in human DU145 cells assessed as decrease in ratio of phosphorylated retinoblastoma level to unphosphorylated retinoblastoma level at 0.1 uM after 72 hrs by Western blotting analysis; type: cell-based; details: DU-145, 1 uM, in the assay text read “1 uM” for “0.1 uM”
In short: (§2)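 DU145 cells were treated 72 h and lysed in 2% SDS buffer. Equal protein was resolved by SDS-PAGE and probed for phospho-Rb Ser249/Thr252, total Rb (1:200 each) and α-tubulin. Bands were visualized on autoradiography film and read densitometrically relative to α-tubulin. The p-Rb/Rb ratio was compared with control. Results are mean SEM of three experiments, with Student's t test.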

[4] = molecular target: T1, AKT/p21CIP1 (Homo sapiens); test: Inhibition of AKT/p21CIP1 in human DU145 cells assessed as decrease in ratio of phosphorylated retinoblastoma level to unphosphorylated retinoblastoma level at 1 uM after 72 hrs by Western blotting analysis; type: cell-based; details: DU-145; in short: as §2
DU-145 [5] = test: Decrease in total GSK3beta protein level in human DU145 cells at 1 uM after 72 hrs by Western blotting analysis; type: functional, cell-based
In short: (§3)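 DU145 cells were treated 72 h, rinsed in PBS and lysed in 2% SDS buffer (50 mM Tris-HCl pH 6.8, protease inhibitors, 2 mM orthovanadate, 1 mM NaF, 1 mM pyrophosphate). Protein was quantified by BCA, and equal protein was run on 10% SDS-PAGE and blotted to nitrocellulose. Blots were blocked in 5% milk TBS-Tween 0.1%, detected by ECL and normalized to β-actin. Results are mean SEM of three experiments, with Student's t test versus control.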

DU-145 [6] = test: Decrease in total GSK3beta protein level in human DU145 cells at 0.1 uM after 72 hrs by Western blotting analysis; type: functional, cell-based; details: 1 uM, in the assay text read “1 uM” for “0.1 uM”; in short: as §3
DU-145 [7] = test: Effect on total AKT protein level in human DU145 cells at 1 uM after 72 hrs by Western blotting analysis; type: functional, cell-based; in short: as §3
[8] = molecular target: RAC-alpha serine/threonine-protein kinase (Homo sapiens) (UniProt P31749); test: Inhibition of AKT phosphorylation at Ser473 in human DU145 cells at 1 uM after 72 hrs by Western blotting analysis relative to control; type: cell-based; details: DU-145; in short: as §3
RAC-alpha serine/threonine-protein kinase (Homo sapiens), sequence (P31749 whole entry): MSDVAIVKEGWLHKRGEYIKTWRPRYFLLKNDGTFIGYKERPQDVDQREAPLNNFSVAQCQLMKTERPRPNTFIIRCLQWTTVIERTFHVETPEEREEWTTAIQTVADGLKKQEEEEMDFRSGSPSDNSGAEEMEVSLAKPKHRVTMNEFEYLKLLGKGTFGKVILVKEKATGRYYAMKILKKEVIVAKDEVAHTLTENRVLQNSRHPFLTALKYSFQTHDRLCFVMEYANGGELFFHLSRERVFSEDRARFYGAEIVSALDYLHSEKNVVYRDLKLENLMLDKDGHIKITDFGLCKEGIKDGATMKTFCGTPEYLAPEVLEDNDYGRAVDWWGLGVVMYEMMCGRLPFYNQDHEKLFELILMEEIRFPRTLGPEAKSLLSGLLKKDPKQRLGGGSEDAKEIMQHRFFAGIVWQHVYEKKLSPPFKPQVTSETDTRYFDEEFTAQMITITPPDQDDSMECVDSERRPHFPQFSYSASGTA

[9] = molecular target: Glycogen synthase kinase-3 beta (Homo sapiens) (UniProt P49841); test: Inhibition of GSK3beta phosphorylation at Ser9 in human DU145 cells at 0.1 uM after 72 hrs by Western blotting analysis; type: cell-based; details: DU-145; in short: as §3
Glycogen synthase kinase-3 beta (Homo sapiens), sequence (P49841 whole entry, looked up): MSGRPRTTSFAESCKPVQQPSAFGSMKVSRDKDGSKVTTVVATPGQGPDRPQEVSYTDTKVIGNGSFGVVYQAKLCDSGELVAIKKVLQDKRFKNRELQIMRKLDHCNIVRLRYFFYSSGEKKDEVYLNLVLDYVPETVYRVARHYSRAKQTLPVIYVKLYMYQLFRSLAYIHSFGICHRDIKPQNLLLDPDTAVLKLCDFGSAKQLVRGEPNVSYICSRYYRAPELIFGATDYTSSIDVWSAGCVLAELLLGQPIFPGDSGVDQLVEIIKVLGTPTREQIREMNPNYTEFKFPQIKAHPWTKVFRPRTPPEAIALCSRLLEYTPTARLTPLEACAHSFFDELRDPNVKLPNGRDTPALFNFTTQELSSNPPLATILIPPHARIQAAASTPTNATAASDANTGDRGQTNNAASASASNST

[10] = molecular target: T2, Mitogen-activated protein kinase; ERK1/ERK2 (Homo sapiens) (UniProt P27361+P28482); test: Inhibition of ERK1/2 phosphorylation at Thr202/Tyr204 in human DU145 cells at 0.1 uM after 72 hrs by Western blotting analysis relative to control; type: cell-based; details: DU-145; in short: as §3
T2 sequence (P27361 whole entry, looked up): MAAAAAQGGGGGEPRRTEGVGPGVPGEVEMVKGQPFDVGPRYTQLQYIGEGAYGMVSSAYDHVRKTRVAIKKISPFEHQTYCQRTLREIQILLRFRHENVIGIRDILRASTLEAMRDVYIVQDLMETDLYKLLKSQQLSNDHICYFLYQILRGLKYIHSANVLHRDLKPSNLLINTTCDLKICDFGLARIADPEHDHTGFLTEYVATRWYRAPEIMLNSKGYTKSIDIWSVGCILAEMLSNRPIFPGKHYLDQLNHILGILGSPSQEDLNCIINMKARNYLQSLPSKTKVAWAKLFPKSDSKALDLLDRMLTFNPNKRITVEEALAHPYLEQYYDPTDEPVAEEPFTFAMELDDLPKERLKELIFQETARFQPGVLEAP
T2 sequence (P28482 whole entry, looked up): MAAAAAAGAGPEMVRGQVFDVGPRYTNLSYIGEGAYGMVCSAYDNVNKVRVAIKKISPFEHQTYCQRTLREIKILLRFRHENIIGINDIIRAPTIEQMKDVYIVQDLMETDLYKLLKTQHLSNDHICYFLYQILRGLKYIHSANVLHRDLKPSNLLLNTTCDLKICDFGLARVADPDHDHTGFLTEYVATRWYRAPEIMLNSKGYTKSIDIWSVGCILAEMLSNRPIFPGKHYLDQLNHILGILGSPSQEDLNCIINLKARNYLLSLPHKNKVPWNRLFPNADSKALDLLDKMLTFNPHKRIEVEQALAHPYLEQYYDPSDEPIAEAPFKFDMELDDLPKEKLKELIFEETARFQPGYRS

[11] = molecular target: T2, Mitogen-activated protein kinase; ERK1/ERK2 (Homo sapiens); test: Inhibition of ERK1/2 phosphorylation at Thr202/Tyr204 in human DU145 cells at 1 uM after 72 hrs by Western blotting analysis relative to control; type: cell-based; details: DU-145; in short: as §3
DU-145 [12] = test: Effect on total AKT protein level in human DU145 cells at 0.1 uM after 72 hrs by Western blotting analysis; type: functional, cell-based; in short: as §3
[13] = molecular target: RAC-alpha serine/threonine-protein kinase (Homo sapiens) (UniProt P31749); test: Inhibition of AKT phosphorylation at Ser473 in human DU145 cells at 0.1 uM after 72 hrs by Western blotting analysis relative to control; type: cell-based; details: DU-145; in short: as §3
DU-145 [14] = test: Increase in p21 protein expression in human DU145 cells at 1 uM after 72 hrs by Western blotting analysis; type: functional, cell-based; in short: as §3
DU-145 [15] = test: Effect on total ERK1/2 protein level in human DU145 cells at 1 uM after 72 hrs by Western blotting analysis; type: functional, cell-based; in short: as §3
DU-145 [16] = test: Increase in p21 protein expression in human DU145 cells at 0.1 uM after 72 hrs by Western blotting analysis; type: functional, cell-based; details: 1 uM, in the assay text read “1 uM” for “0.1 uM”; in short: as §3
[17] = molecular target: Glycogen synthase kinase-3 beta (Homo sapiens) (UniProt P49841); test: Inhibition of GSK3beta phosphorylation at Ser9 in human DU145 cells at 1 uM after 72 hrs by Western blotting analysis; type: cell-based; details: DU-145; in short: as §3
DU-145 [18] = test: Effect on total ERK1/2 protein level in human DU145 cells at 0.1 uM after 72 hrs by Western blotting analysis; type: functional, cell-based; in short: as §3

SMILES	IC50 (Caco-2) [µM]	IC50 (DU-145 [1]) [µM]	IC50 (KB) [µM]	IC50 (M14) [µM]	viability at 72 h [2] [%]	IC50 (LNCaP) [µM]	IC50 (A549) [µM]	other results
NC(=O)/C(=C/c1c[nH]c2ccc(OCc3ccccc3)cc12)c1ccccc1	> 100	30.9	40.3	> 100	85	–	–	–
CC(=O)n1cc(/C=C(/C(=O)O)c2ccc3c(c2)OCO3)c2cc(OCc3ccccc3)ccc21	–	1.15	> 100	> 100	85	99.1	53.6	–
COc1ccccc1/C(=C\c1cn(C(C)=O)c2ccc(OCc3ccccc3)cc12)C(=O)O	–	1.01	> 100	> 100	85	48.5	57.2	–
COc1ccc(/C(=C\c2c[nH]c3ccc(OCc4ccccc4)cc23)C(N)=O)cc1	> 100	39.8	> 100	> 100	85	–	–	–
COc1ccc(/C(=C\c2c[nH]c3ccccc23)C(=O)O)cc1	> 100	> 100	> 100	> 100	85	–	–	–
COc1cccc(/C(=C\c2cn(C(C)=O)c3ccc(OCc4ccccc4)cc23)C(=O)O)c1	–	1.08	> 100	> 100	85	65.1	45.2	–
NC(=O)/C(=C/c1c[nH]c2ccccc12)c1ccccc1	> 100	33.3	> 100	45.4	85	–	–	–
O=C(O)/C(=C/c1c[nH]c2ccccc12)c1ccccc1	> 100	> 100	> 100	> 100	85	–	–	–
COc1cc(/C(=C\c2cn(C(C)=O)c3ccc(OCc4ccccc4)cc23)C(=O)O)cc(OC)c1OC	–	0.95	> 100	57.1	85	59.6	89.1	–
COc1ccc(/C(=C\c2c[nH]c3ccc(OCc4ccccc4)cc23)C(=O)O)cc1	> 100	38.1	38.5	58.4	85	–	–	–
COc1ccc(OC)c(/C(=C\c2cn(C(C)=O)c3ccc(OCc4ccccc4)cc23)C(=O)O)c1	–	0.83	> 100	87.1	85	44.1	54.5	–
O=C(O)/C(=C/c1c[nH]c2ccc(OCc3ccccc3)cc12)c1ccccc1	41.6	34.7	55.5	95.2	85	–	–	–
COc1ccc(Cn2cc(/C=C(/C(=O)O)c3ccccc3)c3cc(OCc4ccccc4)ccc32)cc1	–	0.86	97	64.5	85	38.2	1	–
COc1ccc(/C(=C\c2c[nH]c3ccccc23)C(N)=O)cc1	> 100	40	86.2	53	85	–	–	–
COc1ccc(/C(=C\c2cn(C(C)=O)c3ccc(OCc4ccccc4)cc23)C(=O)O)cc1OC	–	1.05	96.7	65.5	85	> 100	54.8	–
CC(=O)n1cc(/C=C(/C(=O)O)c2ccc(Cl)cc2)c2cc(OCc3ccccc3)ccc21	–	1.13	> 100	> 100	85	> 100	52.3	–
COc1cc(OC)cc(/C(=C\c2cn(C(C)=O)c3ccc(OCc4ccccc4)cc23)C(=O)O)c1	–	0.88	30.4	94	85	26.1	26	–
COc1ccc(/C(=C\c2cn(C(C)=O)c3ccc(OCc4ccccc4)cc23)C(=O)O)cc1	–	0.91	> 100	> 100	85	85	> 100	inhibition [3]: Active; inhibition [4]: Active; Activity (DU-145 [5]): Active; Activity (DU-145 [6]): Active; Activity (DU-145 [7]): inactive; inhibition [8]: 20%; inhibition [9]: inactive; inhibition [10]: Active; inhibition [11]: 40%; Activity (DU-145 [12]): inactive; inhibition [13]: Active; Activity (DU-145 [14]): Active; Activity (DU-145 [15]): inactive; Activity (DU-145 [16]): Active; inhibition [17]: inactive; Activity (DU-145 [18]): inactive
CC(=O)n1cc(/C=C(/C(=O)O)c2ccccc2)c2cc(OCc3ccccc3)ccc21	–	26.7	55.5	> 100	85	> 100	57.5	–
CC(=O)n1cc(/C=C(/C(=O)O)c2ccc(OCc3ccccc3)cc2)c2cc(OCc3ccccc3)ccc21	–	1.41	43	58.2	85	77.7	44.1	–
